Measurements as given in publication PMC6044901 (ACS Omega, 2018).

Tests used:
[1] = iv; cited from earlier work
[2] = PK after iv injection in mice; type: in vivo; conditions: iv 1 mg/kg, GLP-1 ELISA, T1/2 elim unavailable
In short: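 Male ICR mice, 6 weeks old, n = 3, given a single iv injection: 1 mg/kg as GLP-1 peptide-equivalent weight for screening, or 300 nmol/kg. Tail-vein blood taken at 0, 12, 24, 48, 72, 96, 120 and 144 h; plasma stored at −80 °C. Active GLP-1 ELISA with a four-parameter logistic standard curve. Half-life computed; mean of three measurements.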

[3] = PK after sc injection in mice; type: in vivo; conditions: male, Crl:CD1 (ICR), mouse, plasma, 100 nmol/kg
In short: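 Male ICR mice, 6 weeks old, n = 3, given a single sc injection: test compound at 100 or 300 nmol/kg, or liraglutide at 100 nmol/kg. Tail-vein plasma sampled at 0–144 h (0, 12, 24, 48, 72, 96, 120, 144 h) and stored at −80 °C. Active GLP-1 ELISA with a four-parameter logistic fit. Bioavailability from sc and iv dosing run in parallel.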

[4] = nonhuman primate; cited from earlier work

## Glucagon-like peptide-1 [GLP-1]
[1]
  half-life (T1/2 elim) injected intravenously: ≤ 2 min

## CCCCCCCCCCCCCCCC(=O)N[C@@H](CCC(=O)NCCCC[C@H](NC(=O)[C@H](C)NC(=O)[C@H](C)NC(=O)[C@H](CCC(N)=O)NC(=O)CNC(=O)[C@H](CCC(=O)O)NC(=O)[C@H](CC(C)C)NC(=O)[C@H](Cc1ccc(O)cc1)NC(=O)[C@H](CO)NC(=O)[C@H](CO)NC(=O)[C@@H](NC(=O)[C@H](CC(=O)O)NC(=O)[C@H](CO)NC(=O)[C@@H](NC(=O)[C@H](Cc1ccccc1)NC(=O)[C@@H](NC(=O)CNC(=O)[C@H](CCC(=O)O)NC(=O)[C@H](C)NC(=O)[C@@H](N)Cc1cnc[nH]1)[C@@H](C)O)[C@@H](C)O)C(C)C)C(=O)N[C@@H](CCC(=O)O)C(=O)N[C@@H](Cc1ccccc1)C(=O)N[C@H](C(=O)N[C@@H](C)C(=O)N[C@@H](Cc1c[nH]c2ccccc12)C(=O)N[C@@H](CC(C)C)C(=O)N[C@H](C(=O)N[C@@H](CCCNC(=N)N)C(=O)NCC(=O)N[C@@H](CCCNC(=N)N)C(=O)NCC(=O)O)C(C)C)[C@@H](C)CC)C(=O)O [liraglutide, reference compound]
[2]
  plasma immunoreactive GLP-1 level at 48 h after iv injection: below the detection limit
[3]
  MRT: 15.5 h

B1: 99 kDa HPN-conjugated G-CSF: 99 kDa heparosan-conjugated G-CSF, ref 39 (conjugate, UniProt P09919 31-207, looked up)
Granulocyte …: TPLGPASSLPQSFLLKCLEQVRKIQGDGAALQEKLVSECATYKLCHPEELVLLGHSLGIPWAPLSSCPSQALQLAGCLSQLHSGLFLYQGLLQALEGISPELGPTLDTLQLDVADFATTIWQQMEELGMAPALQPTQGAMPAFASAFQRRAGGVLVASHLQSFLEVSYRVLRHLAQP
modifications: 99 kDa heparosan conjugate
[4]
  T1/2 elim: 190 h
